Reference: ChEMBL document CHEMBL4371072, “Structure-Activity Relationship Studies and Plasmodium Life Cycle Profiling Identifies Pan-Active N-Aryl-3-trifluoromethyl Pyrido[1,2- a]benzimidazoles Which Are Efficacious in an in Vivo Mouse Model of Malaria” (J Med Chem, 2019)
pIC50: −log10 of the molar value. Blank lines part the entries; values can stand above or below the compound they belong to.

Key:
Plasmodium falciparum [1] = assay: (§1) Antiplasmodial activity against chloroquine-sensitive asexual blood stage of Plasmodium falciparum NF54 infected in human RBC assessed as reduction in [3H]hypoxanthine incorporation preincubated for 48 hrs followed by [3H]hypoxanthine addition measured after 24 hrs by liquid scintillation counting method; format: functional, organism-based
In short: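 Asexual blood-stage P. falciparum NF54 assay, run as a modified [3H]-hypoxanthine incorporation assay. Values are the mean of n ≥ 2 assays; determinations differing more than 3-fold were excluded. Chloroquine and artesunate served as controls.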

Plasmodium falciparum [2] = assay: as §1, with “chloroquine-resistant” for “chloroquine-sensitive”, “K1” for “NF54”; format: functional, organism-based
In short: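 Asexual blood-stage P. falciparum K1 (multidrug resistant) screened by modified [3H]-hypoxanthine incorporation assay; IC50 as mean of n ≥ 2 assays, replicates differing above 3-fold excluded; chloroquine and artesunate controls.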

Plasmodium falciparum [3] = assay: Antiplasmodial activity against chloroquine-sensitive final late stage of Plasmodium falciparum NF54-Mal8p1.16-GFP-Luc gametocytes after 24 hrs by BacTiter-Glo assay; format: functional, organism-based; settings: NF54, 24 h
In short: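 Late-stage PfNF54 gametocytes produced in vitro; gametocytocidal IC50 via luciferase reporter and ATP bioluminescence platforms; n=3 independent biological replicates in technical triplicates, ± S.E.M.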

[4] = Resistance index, ratio of IC50 for chloroquine-resistant asexual blood stage of Plasmodium falciparum K1 infected in human RBC to IC50 for chloroquine-sensitive asexual blood stage of Plasmodium falciparum NF54 infected in human RBC; format: functional
Hemozoin = assay: Inhibition of beta hematin formation after 5 hrs by NP40 detergent-based assay
[5] = Metabolic stability in Balb/c mouse liver microsomes assessed as parent compound remaining at 0.1 uM after 30 mins in presence of NADPH by LC-MS/MS analysis; settings: liver microsomes
[6] = Half life in Balb/c mouse liver microsomes at 0.1 uM in presence of NADPH by LC-MS/MS analysis; settings: liver microsomes
[7] = Metabolic stability in human liver microsomes assessed as parent compound remaining at 0.1 uM after 30 mins in presence of NADPH by LC-MS/MS analysis; settings: liver microsomes
[8] = Half life in human liver microsomes at 0.1 uM in presence of NADPH by LC-MS/MS analysis; settings: liver microsomes
CHO = assay: Cytotoxicity against CHO cells after 48 hrs by MTT assay; format: cell-based; settings: Cricetulus griseus
[9] = Selectivity index, ratio of IC50 for CHO cells to IC50 for chloroquine-sensitive asexual blood stage of Plasmodium falciparum NF54 infected in human RBC; format: toxicity; settings: Chinese hamster, read-out: Ratio IC50
In short: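 Selectivity index taken as the ratio of the CHO-cell IC50 to the P. falciparum NF54 IC50.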

Plasmodium berghei = assay: Antimalarial activity against liver stage form of luciferase transfected Plasmodium berghei sporozoites infected in human HuH7 cells preincubated with host cells for 1 hr followed by plasmodial infection and measured after 48 hrs by bioluminescence method; format: functional, organism-based; settings: Huh-7

SMILES: NC(=O)c1c(C(F)(F)F)cc(NCc2ccccn2)n2c1nc1ccccc12
pIC50 (Plasmodium falciparum [1]): < 5.00 | pIC50 (Plasmodium falciparum [2]): < 5.00

SMILES: N#Cc1c(C(F)(F)F)cc(Nc2ncccn2)n2c1nc1ccccc12
pIC50 (Plasmodium falciparum [1]): < 5.57

SMILES: C[C@H]1[C@H](OC(=O)CCC(=O)O)O[C@@H]2O[C@@]3(C)CC[C@H]4[C@H](C)CC[C@@H]1[C@@]24OO3 [ARTESUNATE]
pIC50 (Plasmodium falciparum [1]): 8.40 | pIC50 (Plasmodium falciparum [2]): 8.52

SMILES: CN(C)c1ccc2nc3ccc(N(C)C)cc3[s+]c2c1 [METHYLENE BLUE ANHYDROUS]
pIC50 (Plasmodium falciparum [3]): 6.05

SMILES: N#Cc1c(C(F)(F)F)cc(N2CCNCC2)n2c1nc1ccccc12
pIC50 (Plasmodium falciparum [1]): 5.00

SMILES: CS(=O)(=O)c1ccc(CNc2cc(C(F)(F)F)c(C#N)c3nc4cc(Cl)c(Cl)cc4n23)cc1
pIC50 (Plasmodium falciparum [1]): 5.27 | pIC50 (Plasmodium falciparum [2]): 5.25 | Ratio IC50 [4]: 1.05 | pIC50 (Hemozoin): < 4.00

SMILES: N#Cc1c(C(F)(F)F)cc(NCc2ccccn2)n2c1nc1cc(Cl)c(Cl)cc12
pIC50 (Plasmodium falciparum [1]): 5.85 | pIC50 (Hemozoin): 4.23 | pIC50 (Plasmodium falciparum [3]): 5.61 | remaining at 0.5 h, 0.1 µM [5]: 31% | half-life at 0.1 µM [6]: 18 min | remaining at 0.5 h, 0.1 µM [7]: 72% | half-life at 0.1 µM [8]: 63 min | pIC50 (CHO): 6.12 | selectivity ratio [9]: 0.5

SMILES: N#Cc1c(C(F)(F)F)cc(Nc2ccccc2OC(F)(F)F)n2c1nc1ccccc12
pIC50 (Plasmodium falciparum [1]): 6.06 | pIC50 (Plasmodium falciparum [2]): 6.21 | Ratio IC50 [4]: 0.71

SMILES: COc1ncnc(Nc2cc(C(F)(F)F)c(C#N)c3nc4ccccc4n23)c1OC
pIC50 (Plasmodium falciparum [1]): < 5.55

SMILES: N#Cc1c(C(F)(F)F)cc(NS(=O)(=O)c2ccccn2)n2c1nc1cc(Cl)c(Cl)cc12
pIC50 (Plasmodium falciparum [1]): < 5.22 | pIC50 (Hemozoin): < 4.00

SMILES: N#Cc1c(C(F)(F)F)cc(NS(=O)(=O)c2ccc(OC(F)(F)F)cc2)n2c1nc1cc(Cl)c(Cl)cc12
pIC50 (Plasmodium falciparum [1]): 5.17 | pIC50 (Plasmodium falciparum [2]): 5.23 | Ratio IC50 [4]: 0.87 | pIC50 (Hemozoin): 4.11

SMILES: NC(=O)c1c(C(F)(F)F)cc(NCc2ccc(OC(F)(F)F)cc2)n2c1nc1ccccc12
pIC50 (Plasmodium falciparum [1]): 5.29 | pIC50 (Plasmodium falciparum [2]): 5.12 | Ratio IC50 [4]: 1.47

SMILES: N#Cc1c(C(F)(F)F)cc(NCc2ccc(OC(F)(F)F)cc2)n2c1nc1ccccc12
pIC50 (Plasmodium falciparum [1]): 6.04 | pIC50 (Plasmodium falciparum [2]): 6.08 | Ratio IC50 [4]: 0.91 | pIC50 (Plasmodium berghei): 6.32 | pIC50 (CHO): < 3.65 | selectivity ratio [9]: > 241

SMILES: FC(F)(F)Oc1ccc(Nc2cc(C(F)(F)F)cc3nc4ccccc4n23)cc1
pIC50 (Plasmodium falciparum [1]): 5.37 | pIC50 (Plasmodium falciparum [2]): 5.47 | Ratio IC50 [4]: 0.79

Further lines, results first:

pIC50 (Plasmodium falciparum [1]): 5.32
SMILES: N#Cc1c(C(F)(F)F)cc(NCc2ncccn2)n2c1nc1ccccc12

pIC50 (Plasmodium falciparum [1]): 5.80
SMILES: COC(=O)c1ccc(Nc2cc(C(F)(F)F)c(C#N)c3nc4ccccc4n23)cc1

pIC50 (Plasmodium falciparum [1]): 5.06
SMILES: N#Cc1c(C(F)(F)F)cc(NCc2ccc(O)cc2)n2c1nc1ccccc12

pIC50 (Plasmodium falciparum [1]): 5.94
SMILES: CCCOc1ccc(Nc2cc(C(F)(F)F)c(C#N)c3nc4ccccc4n23)cc1

pIC50 (Plasmodium falciparum [1]): 5.53
SMILES: CN(C)c1ccc(CNc2cc(C(F)(F)F)c(C#N)c3nc4ccccc4n23)cc1

pIC50 (Plasmodium falciparum [1]): < 5.64
SMILES: CN(C)C(=O)c1ccc(CNc2cc(C(F)(F)F)c(C#N)c3nc4ccccc4n23)cc1

pIC50 (Plasmodium falciparum [1]): 5.63
SMILES: N#Cc1ccc(Nc2cc(C(F)(F)F)c(C#N)c3nc4ccccc4n23)cc1

pIC50 (Plasmodium falciparum [1]): < 5.66 | pIC50 (Hemozoin): 4.30
SMILES: N#Cc1c(C(F)(F)F)cc(Nc2ccc(CN3CCOCC3)cc2)n2c1nc1ccccc12

pIC50 (Plasmodium falciparum [1]): < 5.22
SMILES: NC(=O)c1c(C(F)(F)F)cc(NCc2ccc(F)cc2)n2c1nc1ccccc12

pIC50 (Plasmodium falciparum [1]): 5.65
SMILES: COc1ccc(Nc2cc(C(F)(F)F)c(C#N)c3nc4ccccc4n23)cc1

pIC50 (Plasmodium falciparum [1]): 5.67
SMILES: Cc1ccc(Nc2cc(C(F)(F)F)c(C#N)c3nc4ccccc4n23)cc1

pIC50 (Plasmodium falciparum [1]): < 5.63
SMILES: CN(C)C(=O)c1ccc(Nc2cc(C(F)(F)F)c(C#N)c3nc4ccccc4n23)cc1

pIC50 (Plasmodium falciparum [1]): 5.50
SMILES: COc1ccc(CNc2cc(C(F)(F)F)c(C#N)c3nc4ccccc4n23)cc1

pIC50 (Plasmodium falciparum [1]): 5.35
SMILES: N#Cc1c(C(F)(F)F)cc(Nc2cnccn2)n2c1nc1ccccc12
